{"source": "paper PMC6649664", "about": "(Cell host & microbe, 2019)", "type_in_all_cases": "cell-based", "key": {"MRGPRX2": {"molecular_target": "T1, MRGPRX2 (Homo sapiens, UniProt Q96LB1)", "T1 sequence (Q96LB1 1-330)": "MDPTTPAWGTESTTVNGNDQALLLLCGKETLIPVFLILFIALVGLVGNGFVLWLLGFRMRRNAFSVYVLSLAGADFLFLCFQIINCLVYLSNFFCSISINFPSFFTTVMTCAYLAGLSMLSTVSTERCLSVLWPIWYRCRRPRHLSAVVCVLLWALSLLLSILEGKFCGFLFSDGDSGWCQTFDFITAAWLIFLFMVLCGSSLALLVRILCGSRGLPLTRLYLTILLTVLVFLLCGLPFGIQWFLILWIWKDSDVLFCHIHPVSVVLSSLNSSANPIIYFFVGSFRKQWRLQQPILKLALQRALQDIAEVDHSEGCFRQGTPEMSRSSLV", "test": "Calcium imaging / FLIPR EC50 determination in HEK293 cells expressing MRGPRX2", "details": "HEK293 cells stably expressing MRGPRX2 and Gα15", "procedure,_shortened": "(§1)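 HEK293 cells stably co-expressing Gα15 with the receptor were seeded at 4 × 10^4 cells/well and cultured overnight. After dye loading for 60 min at 37°C and 15 min recovery at RT, fluorescence was recorded on a Flexstation for 120 s. Compound, dissolved in HBSS+HEPES, was added as a 3X solution at 30 s. Response was taken as maximum minus minimum signal, averaged from duplicate wells. EC50 was fitted per trial after normalising to that trial's peak response.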"}, "Mrgprb2": {"molecular_target": "T2, Mrgprb2 (Mus musculus, UniProt Q3KNA1)", "T2 sequence (Q3KNA1 1-338)": "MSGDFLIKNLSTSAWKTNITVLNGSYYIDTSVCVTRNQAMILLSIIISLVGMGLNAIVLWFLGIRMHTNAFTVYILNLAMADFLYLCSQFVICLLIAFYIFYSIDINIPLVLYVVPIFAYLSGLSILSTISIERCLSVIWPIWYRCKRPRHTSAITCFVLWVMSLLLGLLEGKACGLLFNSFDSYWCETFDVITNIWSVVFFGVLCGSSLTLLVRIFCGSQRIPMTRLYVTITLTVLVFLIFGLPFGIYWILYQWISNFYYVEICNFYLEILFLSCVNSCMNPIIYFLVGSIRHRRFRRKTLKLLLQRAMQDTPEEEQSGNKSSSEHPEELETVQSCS", "test": "Calcium imaging / FLIPR EC50 determination in HEK293 cells expressing Mrgprb2", "details": "HEK293 cells stably expressing Mrgprb2 and Gα15", "procedure,_shortened": "as §1"}, "LAD2 human mast cells": {"system": "LAD2 human mast cells", "test": "Mast cell degranulation assay", "details": "30 min at 37°C", "procedure,_shortened": "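LAD2 cells were washed and resuspended at 0.5 × 10^6 cells/mL in 0.4% BSA-HEPES buffer, then exposed to compound for 30 min at 37°C in 5% CO2. β-Hexosaminidase was measured in supernatants and in 0.1% Triton X-100 lysates by p-nitrophenyl N-acetyl-β-D-glucosamide hydrolysis in 0.1 M sodium citrate (pH 4.5) for 90 min at 37°C. Release is expressed as percent of total content.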"}}}
{"substance": "competence stimulating peptide [CSP]", "values": [{"measurement": "activation of MRGPRX2-HEK cells (Ca2+ mobilization)", "setting": "MRGPRX2", "value": "activated"}, {"measurement": "activation of Mrgprb2-HEK cells (Ca2+ mobilization)", "setting": "Mrgprb2", "value": "activated"}]}
{"substance": "autoinducer-2 [AI-2]", "values": [{"measurement": "activation of MRGPRX2-HEK cells (Ca2+ mobilization)", "setting": "MRGPRX2", "value": "did not activate"}, {"measurement": "activation of Mrgprb2-HEK cells (Ca2+ mobilization)", "setting": "Mrgprb2", "value": "did not activate"}, {"measurement": "β-hexosaminidase release", "setting": "LAD2 human mast cells", "value": "did not activate"}]}
